Measured values taken from ChEMBL document CHEMBL1641576, “Development of a new class of benzoylpyrrole-based PPARα/γ activators” (Bioorg Med Chem Lett, 2011).
Blank lines part the entries; values can stand above or below the compound they belong to. Calls of active or inactive are those of the source. The calls are words filed in the database; no cut-off is given here.

Key:
[1] = target: T1, Peroxisome proliferator-activated receptor alpha (Homo sapiens) (UniProt Q07869); experiment: Agonist activity at human PPARalpha ligand binding domain expressed in COS-1 cells co-transfected with Gal4 at 10 uM by luciferase reporter gene assay relative to control; format: cell-based
T1 sequence (whole entry): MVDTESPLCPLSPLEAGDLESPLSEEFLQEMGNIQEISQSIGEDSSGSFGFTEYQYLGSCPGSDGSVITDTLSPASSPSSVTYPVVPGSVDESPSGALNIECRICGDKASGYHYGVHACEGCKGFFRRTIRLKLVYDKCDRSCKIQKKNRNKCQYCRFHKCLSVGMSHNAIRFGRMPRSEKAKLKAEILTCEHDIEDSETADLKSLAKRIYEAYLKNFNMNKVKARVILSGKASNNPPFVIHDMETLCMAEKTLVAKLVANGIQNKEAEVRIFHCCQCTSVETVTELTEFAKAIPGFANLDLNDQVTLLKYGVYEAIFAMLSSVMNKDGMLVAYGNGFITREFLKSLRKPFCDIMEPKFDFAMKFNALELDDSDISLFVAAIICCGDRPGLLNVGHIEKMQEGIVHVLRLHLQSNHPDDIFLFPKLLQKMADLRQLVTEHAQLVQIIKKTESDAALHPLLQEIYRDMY
Outline: (§1)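 COS-1 cells were seeded at 5 × 10⁴ cells/well and grown about 24 h at 37 °C under 5% CO₂ in DMEM with 10% charcoal-treated FCS. They were lipofected with a GAL4–PPAR ligand-binding-domain fusion plasmid plus a GAL4-responsive luciferase reporter. Medium was replaced at 4 h with medium containing compound; no-drug controls received 0.1% DMSO final. Cells were lysed after 24 h and luciferase was read. Results are reported as fold induction and EC50.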

[2] = AUC in rat at 1 mg/kg, iv; format: ADME, organism-based; set-up: dose 1 mg/kg, route intravenous; conditions: plasma
Outline: (§2)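 Single intravenous dose of the sodium salt given to rats. Plasma concentrations followed to derive AUC, half-life, plasma clearance and steady-state distribution volume.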

[3] = Clearance in rat at 1 mg/kg, iv; format: ADME, organism-based; set-up: dose 1 mg/kg, route intravenous; conditions: in vivo; outline: as §2
Mus musculus [4] = experiment: Toxicity in db/db mouse assessed as effect on food intake at 141 mg/kg administered with chow diet ad for 14 days; format: organism-based; set-up: dose 141 mg/kg; conditions: in vivo, po, 336 h
Outline: (§3)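 […] male db/db mice were randomised into four groups and dosed for 14 days through drug admixed in rodent chow; controls received plain chow. Blood glucose, body weight and food intake were monitored. Values are means of 6 animals/group, compared with vehicle by Dunnett's or Student's test.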

[5] = Oral bioavailability in rat at 10 mg/kg; format: ADME, organism-based; conditions: in vivo
Outline: (§4)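 Single oral dose of the sodium salt given to rats. Plasma profile used to derive AUC, Cmax, Tmax and bioavailability.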

[6] = Half life in rat at 1 mg/kg, iv; format: ADME, organism-based; set-up: dose 1 mg/kg, route intravenous; conditions: in vivo; outline: as §2
[7] = Tmax in rat at 10 mg/kg, po; format: ADME, organism-based; set-up: dose 10 mg/kg, route oral; conditions: in vivo; outline: as §4
[8] = Cmax in rat at 10 mg/kg, po; format: ADME, organism-based; set-up: dose 10 mg/kg, route oral; conditions: in vivo; outline: as §4
Mus musculus [9] = experiment: Toxicity in db/db mouse assessed as effect on food intake at 15 mg/kg administered with chow diet ad for 14 days; format: organism-based; set-up: dose 15 mg/kg; conditions: in vivo, po, 336 h; outline: as §3
[10] = Volume of distribution at steady state in rat at 1 mg/kg, iv; format: ADME, organism-based; set-up: dose 1 mg/kg, route intravenous; conditions: in vivo, read-out: Vdss; outline: as §2
Mus musculus [11] = experiment: Toxicity in db/db mouse assessed as increase of body weight at 15 mg/kg administered with chow diet ad for 14 days; format: organism-based; set-up: dose 15 mg/kg; conditions: in vivo, po, 336 h; outline: as §3
[12] = AUC in rat at 10 mg/kg, po; format: ADME, organism-based; set-up: dose 10 mg/kg, route oral; conditions: plasma; outline: as §4
Mus musculus [13] = experiment: Toxicity in db/db mouse assessed as increase of body weight at 141 mg/kg administered with chow diet ad for 14 days; format: organism-based; set-up: dose 141 mg/kg; conditions: in vivo, po, 336 h; outline: as §3
[14] = target: T2, Peroxisome proliferator-activated receptor alpha (Homo sapiens, UniProt Q07869); experiment: Agonist activity at human PPARalpha ligand binding domain expressed in COS-1 cells co-transfected with Gal4 by luciferase reporter gene assay; format: cell-based; outline: as §1
T2 sequence (Q07869 whole entry): T1 sequence (whole entry)

Homo sapiens = species: Homo sapiens; experiment: Selectivity ratio, ratio of EC50 for human PPARalpha ligand binding domain to EC50 for human PPARgamma ligand binding domain
[15] = target: T1, Peroxisome proliferator-activated receptor alpha (Homo sapiens); experiment: Agonist activity at human PPARalpha ligand binding domain expressed in COS-1 cells co-transfected with Gal4 by luciferase reporter gene assay relative to fenofibric acid; format: cell-based
[16] = target: T3, Peroxisome proliferator-activated receptor gamma (Homo sapiens, UniProt P37231); experiment: Agonist activity at human PPARgamma ligand binding domain expressed in COS-1 cells co-transfected with Gal4 by luciferase reporter gene assay; format: cell-based
T3 sequence (P37231 whole entry): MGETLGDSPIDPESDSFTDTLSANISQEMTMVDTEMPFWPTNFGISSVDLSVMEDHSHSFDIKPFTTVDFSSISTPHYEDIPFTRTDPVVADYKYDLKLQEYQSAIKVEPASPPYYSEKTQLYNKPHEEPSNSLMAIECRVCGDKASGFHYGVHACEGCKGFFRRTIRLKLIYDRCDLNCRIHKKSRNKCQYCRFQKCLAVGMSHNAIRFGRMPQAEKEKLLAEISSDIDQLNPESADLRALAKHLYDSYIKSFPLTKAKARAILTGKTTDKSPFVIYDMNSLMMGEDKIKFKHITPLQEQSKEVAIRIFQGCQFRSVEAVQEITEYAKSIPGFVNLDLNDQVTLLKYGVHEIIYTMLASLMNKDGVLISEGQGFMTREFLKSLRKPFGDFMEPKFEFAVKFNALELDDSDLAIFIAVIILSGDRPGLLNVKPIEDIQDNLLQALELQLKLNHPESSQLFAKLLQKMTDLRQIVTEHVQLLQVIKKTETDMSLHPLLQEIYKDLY

[17] = target: T4, Peroxisome proliferator-activated receptor gamma (Homo sapiens) (UniProt P37231); experiment: Agonist activity at human PPARgamma ligand binding domain expressed in COS-1 cells co-transfected with Gal4 by luciferase reporter gene assay relative to pioglitazone; format: cell-based
T4 sequence (whole entry): T3 sequence (P37231 whole entry)

Mus musculus [18] = experiment: Antidiabetic activity in db/db mouse assessed as reduction of blood glucose level at 41 mg/kg administered with chow diet ad for 14 days; format: functional, organism-based; set-up: dose 41 mg/kg; outline: as §3
Mus musculus [19] = experiment: Toxicity in db/db mouse assessed as increase of body weight at 41 mg/kg administered with chow diet ad for 14 days; format: organism-based; set-up: dose 41 mg/kg; conditions: in vivo, po, 336 h; outline: as §3
Mus musculus [20] = experiment: Toxicity in db/db mouse assessed as effect on food intake at 41 mg/kg administered with chow diet ad for 14 days; format: organism-based; set-up: dose 41 mg/kg; conditions: in vivo, po, 336 h; outline: as §3
[21] = target: T5, Peroxisome proliferator-activated receptor alpha (Mus musculus) (UniProt P23204); experiment: Agonist activity at mouse PPARalpha ligand binding domain expressed in COS-1 cells co-transfected with Gal4 by luciferase reporter gene assay relative to fenofibric acid; format: cell-based
T5 sequence (whole entry): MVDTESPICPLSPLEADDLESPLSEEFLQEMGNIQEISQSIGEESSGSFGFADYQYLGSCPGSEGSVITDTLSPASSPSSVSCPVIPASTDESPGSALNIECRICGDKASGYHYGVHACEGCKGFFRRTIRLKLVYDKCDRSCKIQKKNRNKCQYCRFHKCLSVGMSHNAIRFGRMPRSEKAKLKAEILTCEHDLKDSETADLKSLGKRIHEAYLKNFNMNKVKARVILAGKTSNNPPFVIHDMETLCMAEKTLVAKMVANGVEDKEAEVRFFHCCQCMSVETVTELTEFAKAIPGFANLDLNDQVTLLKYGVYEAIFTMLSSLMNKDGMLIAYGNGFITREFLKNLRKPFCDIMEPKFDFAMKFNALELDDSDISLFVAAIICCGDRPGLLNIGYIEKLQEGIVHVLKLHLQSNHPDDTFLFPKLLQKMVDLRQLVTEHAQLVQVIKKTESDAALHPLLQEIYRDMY

Mus musculus [22] = experiment: Antidiabetic activity in db/db mouse assessed as reduction of blood glucose level at 141 mg/kg administered with chow diet ad for 14 days; format: functional, organism-based; set-up: dose 141 mg/kg; outline: as §3
[23] = target: T6, Peroxisome proliferator-activated receptor alpha (Mus musculus, UniProt P23204); experiment: Agonist activity at mouse PPARalpha ligand binding domain expressed in COS-1 cells co-transfected with Gal4 by luciferase reporter gene assay; format: cell-based; outline: as §1
T6 sequence (P23204 whole entry): T5 sequence (whole entry)

SMILES: COc1cccc(C(=O)c2cccn2C/C=C/c2cccc(OCC(=O)O)c2)c1
fold change (FC) [1]: 1.4

SMILES: COc1ccc(C(=O)c2cccn2C/C=C/c2ccccc2CC(=O)O)cc1
fold change (FC) [1]: 1

SMILES: COc1ccc(C(=O)c2cccn2C/C=C/c2ccc(CC(=O)O)cc2)cc1
fold change (FC) [1]: 0.8

SMILES: CC(C)(Oc1ccc(C(=O)c2ccc(Cl)cc2)cc1)C(=O)O [FENOFIBRIC ACID]
fold change (FC) [1]: 5.6
EC50 [14]: 12 µM

SMILES: COc1ccc(C(=O)c2cccn2C/C=C/c2ccccc2OCC(=O)O)cc1
fold change (FC) [1]: 0.8

SMILES: COc1ccc(C(=O)c2cccn2C/C=C/c2cccc(CC(=O)O)c2)cc1
Ratio EC50 (Homo sapiens): 11
fold change (FC) [1]: 1.6
EC50 [14]: 21 µM
Emax [15]: 43%
EC50 [16]: 2 µM
Emax [17]: 37%

SMILES: CCc1ccc(CCOc2ccc(CC3SC(=O)NC3=O)cc2)nc1 (stereo unspecified) [PIOGLITAZONE]
Activity (Mus musculus [18]): Active
Activity (Mus musculus [19]): Toxic
Activity (Mus musculus [20]): Toxic

SMILES: COc1ccccc1C(=O)c1cccn1C/C=C/c1cccc(OCC(=O)O)c1
fold change (FC) [1]: 0.9

SMILES: COc1ccc(C(=O)c2cc(C)cn2C/C=C/c2ccc(Cl)cc2C(=O)NS(C)(=O)=O)cc1
Ratio EC50 (Homo sapiens): > 7.5
fold change (FC) [1]: 0.9
EC50 [14]: > 90 µM
EC50 [16]: 12 µM
Emax [17]: 19%

SMILES: COc1ccc(C(=O)c2cccn2C/C=C/c2ccc(OCC(=O)O)cc2)cc1
fold change (FC) [1]: 3.5

Now from value to compound, other results behind:

fold change (FC) [1]: 1.9
SMILES: Cc1cccc(C(=O)c2cccn2C/C=C/c2cccc(OCC(=O)O)c2)c1

AUC [2]: 14000 ng·h/mL
clearance [3]: 1.2 mL/min/kg
bioavailability [5]: 42%
half-life [6]: 3.2 h
Tmax [7]: 4 h
Cmax [8]: 4300 ng/mL
Vd [10]: 0.3 L/kg
AUC [12]: 59000 ng·h/mL
SMILES: Cc1ccc(C(=O)c2cccn2C/C=C/c2cccc(OCC(=O)[O-])c2)cc1.[Na+]
Activity (Mus musculus [4]): Non-toxic
Activity (Mus musculus [9]): Non-toxic
Activity (Mus musculus [11]): Non-toxic
Activity (Mus musculus [13]): Non-toxic

Ratio EC50 (Homo sapiens): 1.5
fold change (FC) [1]: 5.2
Emax [15]: 37%
Emax [21]: 25%
Emax [17]: 17%
SMILES: Cc1ccc(C(=O)c2cccn2C/C=C/c2cccc(OCC(=O)O)c2)cc1 [listing 1 of 2 here]
Activity (Mus musculus [22]): Active

Ratio EC50 (Homo sapiens): 1.9
fold change (FC) [1]: 5.8
EC50 [14]: 3.7 µM
Emax [15]: 42%
EC50 [16]: 1.9 µM
Emax [17]: 16%
SMILES: COc1ccc(C(=O)c2cccn2C/C=C/c2cccc(OCC(=O)O)c2)cc1

fold change (FC) [1]: 1.1
SMILES: Cc1ccccc1C(=O)c1cccn1C/C=C/c1cccc(OCC(=O)O)c1

EC50 [14]: 1.8 µM
EC50 [16]: 1.2 µM
EC50 [23]: 4.9 µM
SMILES: Cc1ccc(C(=O)c2cccn2C/C=C/c2cccc(OCC(=O)O)c2)cc1 [listing 2 of 2 here]
